Activity calls are given as the source filed them. The rule behind the calls is not given here.
What was measured:
[1] = molecular target: T1, Interleukin-1 receptor-associated kinase 4 (Homo sapiens, UniProt Q9NWZ3); test: Inhibition of IRAK4 (unknown origin) using methylcoumarin-labeled peptide as substrate in presence of ATP by FRET assay
T1 sequence (Q9NWZ3 whole entry): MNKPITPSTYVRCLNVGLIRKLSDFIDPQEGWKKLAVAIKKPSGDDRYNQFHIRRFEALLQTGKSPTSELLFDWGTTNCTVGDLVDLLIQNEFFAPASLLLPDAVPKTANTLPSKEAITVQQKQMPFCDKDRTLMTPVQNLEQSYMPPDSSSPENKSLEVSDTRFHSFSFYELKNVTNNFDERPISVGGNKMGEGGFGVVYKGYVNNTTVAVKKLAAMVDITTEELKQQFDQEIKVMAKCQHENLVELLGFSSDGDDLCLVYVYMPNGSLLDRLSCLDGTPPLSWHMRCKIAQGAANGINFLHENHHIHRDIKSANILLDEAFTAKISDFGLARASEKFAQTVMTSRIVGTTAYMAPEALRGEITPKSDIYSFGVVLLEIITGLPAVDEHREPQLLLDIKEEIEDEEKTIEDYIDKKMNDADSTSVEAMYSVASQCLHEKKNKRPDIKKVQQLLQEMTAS

[2] = molecular target: T2, Mitogen-activated protein kinase kinase kinase 19 (Homo sapiens, UniProt Q56UN5); test: Inhibition of wild-type human partial length YSK4 (T1019 to H1328 residues) expressed in mammalian expression system by Kinomescan method
T2 sequence (Q56UN5 whole entry): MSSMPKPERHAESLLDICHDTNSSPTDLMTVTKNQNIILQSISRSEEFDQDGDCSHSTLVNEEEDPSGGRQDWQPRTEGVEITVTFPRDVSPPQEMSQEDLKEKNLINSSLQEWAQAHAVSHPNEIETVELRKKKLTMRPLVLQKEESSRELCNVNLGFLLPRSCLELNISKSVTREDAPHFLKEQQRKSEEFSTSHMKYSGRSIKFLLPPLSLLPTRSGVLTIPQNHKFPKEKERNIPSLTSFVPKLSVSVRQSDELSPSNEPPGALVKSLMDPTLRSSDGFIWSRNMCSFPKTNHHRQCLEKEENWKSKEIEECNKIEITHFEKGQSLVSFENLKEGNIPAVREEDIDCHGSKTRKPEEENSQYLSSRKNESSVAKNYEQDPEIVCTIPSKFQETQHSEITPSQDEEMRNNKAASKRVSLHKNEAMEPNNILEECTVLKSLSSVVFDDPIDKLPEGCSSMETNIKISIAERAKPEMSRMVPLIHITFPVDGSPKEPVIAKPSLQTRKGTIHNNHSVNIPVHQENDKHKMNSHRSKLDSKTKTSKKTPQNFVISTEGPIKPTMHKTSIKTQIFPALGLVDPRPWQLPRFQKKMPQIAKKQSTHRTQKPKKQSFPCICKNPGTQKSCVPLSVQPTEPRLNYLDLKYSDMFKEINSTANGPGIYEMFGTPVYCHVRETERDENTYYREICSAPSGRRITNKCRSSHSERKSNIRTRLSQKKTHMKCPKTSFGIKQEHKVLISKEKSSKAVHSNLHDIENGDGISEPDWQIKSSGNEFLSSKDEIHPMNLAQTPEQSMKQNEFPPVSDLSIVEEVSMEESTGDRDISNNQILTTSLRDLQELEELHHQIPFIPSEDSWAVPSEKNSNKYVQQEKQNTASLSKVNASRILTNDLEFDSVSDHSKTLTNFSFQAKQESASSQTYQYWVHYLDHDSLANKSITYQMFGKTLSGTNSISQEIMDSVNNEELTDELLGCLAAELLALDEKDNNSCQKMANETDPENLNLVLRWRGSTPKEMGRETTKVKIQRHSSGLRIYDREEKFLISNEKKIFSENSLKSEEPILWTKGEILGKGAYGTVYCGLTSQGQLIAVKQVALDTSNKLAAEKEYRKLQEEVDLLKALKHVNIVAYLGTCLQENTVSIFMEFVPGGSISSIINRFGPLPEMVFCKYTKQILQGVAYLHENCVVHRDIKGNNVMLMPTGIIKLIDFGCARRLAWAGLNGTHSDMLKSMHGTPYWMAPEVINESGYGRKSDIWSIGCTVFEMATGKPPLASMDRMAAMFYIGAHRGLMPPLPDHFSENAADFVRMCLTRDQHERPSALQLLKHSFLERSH

[3] = molecular target: T3, Interleukin-1 receptor-associated kinase 1 (Homo sapiens, UniProt P51617); test: Covalent binding affinity to recombinant IRAK1 (unknown origin) assessed as labeling at Cys302 residue site measured after 2 hrs by LC-MS analysis
Target sequence in this assay (P51617 whole entry, looked up): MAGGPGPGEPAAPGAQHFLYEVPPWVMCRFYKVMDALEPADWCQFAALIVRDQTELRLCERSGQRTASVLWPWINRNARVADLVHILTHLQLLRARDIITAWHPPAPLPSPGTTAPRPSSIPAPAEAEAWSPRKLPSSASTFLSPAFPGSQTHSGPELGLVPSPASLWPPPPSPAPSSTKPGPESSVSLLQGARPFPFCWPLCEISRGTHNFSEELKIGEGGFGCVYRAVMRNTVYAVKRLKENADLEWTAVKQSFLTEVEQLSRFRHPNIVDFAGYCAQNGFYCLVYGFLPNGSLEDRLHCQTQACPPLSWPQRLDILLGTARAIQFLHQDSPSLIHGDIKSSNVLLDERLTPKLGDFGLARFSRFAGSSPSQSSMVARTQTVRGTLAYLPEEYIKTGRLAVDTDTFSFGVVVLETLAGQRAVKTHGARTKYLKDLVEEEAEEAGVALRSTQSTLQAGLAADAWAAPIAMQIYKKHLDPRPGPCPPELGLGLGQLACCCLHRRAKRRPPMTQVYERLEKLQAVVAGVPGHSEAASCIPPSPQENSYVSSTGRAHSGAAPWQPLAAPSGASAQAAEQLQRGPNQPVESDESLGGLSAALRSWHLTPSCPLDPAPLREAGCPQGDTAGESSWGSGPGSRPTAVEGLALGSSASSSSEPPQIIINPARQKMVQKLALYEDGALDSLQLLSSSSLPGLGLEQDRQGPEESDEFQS

[4] = Cytotoxicity against human BCWM1 cells expressing MYD88 mutant assessed as cell killing measured after 72 hrs by CellTiter-Glo luminescent cell viability assay; assay type: functional, cell-based; conditions: BCWM1, 72 h
Procedure, shortened: (§1)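 Cells were exposed to inhibitors for 72 h, and viability was read by CellTiter-Glo luminescence. EC50 values were derived from dose–response curves.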

[5] = Cytotoxicity against human MWCL1 cells expressing MYD88 mutant assessed as cell killing measured after 72 hrs by CellTiter-Glo luminescent cell viability assay; assay type: functional, cell-based; procedure, shortened: as §1
TMD8 = test: Cytotoxicity against human TMD8 cells expressing MYD88 mutant assessed as cell killing measured after 72 hrs by CellTiter-Glo luminescent cell viability assay; assay type: functional, cell-based; procedure, shortened: as §1
[6] = Cytotoxicity against human HBL1 cells expressing MYD88 mutant assessed as cell killing measured after 72 hrs by CellTiter-Glo luminescent cell viability assay; assay type: functional, cell-based; procedure, shortened: as §1
OCI-Ly3 = test: Cytotoxicity against human OCILY3 cells expressing MYD88 mutant assessed as cell killing measured after 72 hrs by CellTiter-Glo luminescent cell viability assay; assay type: functional, cell-based; procedure, shortened: as §1
OCI-Ly7 = test: Cytotoxicity against human OCILY7 cells expressing MYD88 mutant assessed as cell killing measured after 72 hrs by CellTiter-Glo luminescent cell viability assay; assay type: functional, cell-based; procedure, shortened: as §1
OCI-LY19 = test: Cytotoxicity against human OCILY19 cells expressing MYD88 mutant assessed as cell killing measured after 72 hrs by CellTiter-Glo luminescent cell viability assay; assay type: functional, cell-based; procedure, shortened: as §1
Ramos = test: Cytotoxicity against human Ramos cells expressing MYD88 mutant assessed as cell killing measured after 72 hrs by CellTiter-Glo luminescent cell viability assay; assay type: functional, cell-based; procedure, shortened: as §1
RPMI-8226 = test: Cytotoxicity against human RPMI-8226 cells expressing MYD88 mutant assessed as cell killing measured after 72 hrs by CellTiter-Glo luminescent cell viability assay; assay type: functional, cell-based; procedure, shortened: as §1
[7] = molecular target: T3, Interleukin-1 receptor-associated kinase 1; test: Inhibition of desthio-biotinylated JH-XIII-39-01 probe binding to IRAK1 in human BCWM1 cells assessed as blocking of IRAK1 pulldown at 5 to 10 uM measured after 90 mins by Western blot based pulldown assay; assay type: cell-based
Target sequence in this assay (P51617 whole entry, looked up): as above

[8] = molecular target: T3, Interleukin-1 receptor-associated kinase 1; test: Covalent binding affinity to recombinant IRAK1 (unknown origin) assessed as labeling at Cys307 residue site measured after 2 hrs by LC-MS analysis
Target sequence in this assay (P51617 whole entry, looked up): as above

[9] = molecular target: T3, Interleukin-1 receptor-associated kinase 1; test: Inhibition of recombinant IRAK1 (unknown origin) by Invitrogen adapta assay
Target sequence in this assay (P51617 whole entry): as the sequence (P51617 whole entry, looked up) above

[10] = molecular target: T3, Interleukin-1 receptor-associated kinase 1; test: Inhibition of desthio-biotinylated JH-XIII-39-01 probe binding to IRAK1 in human BCWM1 cells assessed as blocking of IRAK1 pulldown at 5 uM measured after 90 mins by Western blot based pulldown assay; assay type: cell-based
Target sequence in this assay (P51617 whole entry, looked up): as above

[11] = molecular target: T3, Interleukin-1 receptor-associated kinase 1; test: Inhibition of wild-type human partial length IRAK1 (R194 to S712 residues) expressed in mammalian expression system by Kinomescan method
Target sequence in this assay (P51617 whole entry): as the sequence (P51617 whole entry, looked up) above

[12] = molecular target: T1, Interleukin-1 receptor-associated kinase 4; test: Inhibition of wild-type human partial length IRAK4 (M1 to S460 residues) expressed in mammalian expression system by Kinomescan method
[13] = molecular target: T3, Interleukin-1 receptor-associated kinase 1; test: Covalent binding affinity to recombinant IRAK1 (unknown origin) assessed as labeling at Cys302/Cys307 residue sites at ratio 3:1 measured after 2 hrs by LC-MS analysis
Target sequence in this assay (P51617 whole entry, looked up): as above

[14] = Homo sapiens, MWCL1, 72 h, read-out: EC50
[15] = Homo sapiens, TMD8, 72 h, read-out: EC50
[16] = Homo sapiens, HBL1, 72 h, read-out: EC50
[17] = Homo sapiens, OCI-Ly3, 72 h, read-out: EC50
[18] = Homo sapiens, OCI-Ly7, 72 h, read-out: EC50
[19] = Homo sapiens, OCI-LY19, 72 h, read-out: EC50
[20] = Homo sapiens, Ramos, 72 h, read-out: EC50
[21] = Homo sapiens, RPMI-8226, 72 h, read-out: EC50

| Compound | EC50 [4] | EC50 [5, 14] | EC50 (TMD8; [15]) | EC50 [6, 16] | EC50 (OCI-Ly7; [18]) | EC50 (OCI-LY19; [19]) | EC50 (RPMI-8226; [21]) | EC50 (TMD8; tmd8) | EC50 ([6]; hbl1) | EC50 (OCI-Ly3; oci-ly3) | EC50 (Ramos; ramos) | EC50 (RPMI-8226; rpmi-8226) | also measured |
| --- | --- | --- | --- | --- | --- | --- | --- | --- | --- | --- | --- | --- | --- |
| C=CC(=O)Nc1cccc(C(=O)Nc2ccc(NC(=O)c3cccc(-c4ccn[nH]4)n3)cc2)c1 | 1.02 µM | 3.88 µM | 2.4 µM | 12.1 µM | 2.39 µM | 0.59 µM | 5.13 µM |  |  |  |  |  | IC50 [1]: > 10 µM; IC50 [2]: 0.057 µM; Activity [3]: Active; EC50 (OCI-Ly3; [17]): 9.72 µM; EC50 (Ramos; [20]): 1.79 µM; inhibition [7]: Active |
| C=CC(=O)Nc1cccc(C(=O)Nc2cccc(NC(=O)c3cccc(-c4ccn[nH]4)n3)c2)c1 | 12.8 µM | 29 µM |  |  | 16.1 µM | 2.9 µM |  | Not Active | Not Active | Not Active | Not Active | Not Active | Activity [3]: Active; inhibition [7]: Active |
| C=CC(=O)Nc1ccc(C(=O)Nc2ccc(NC(=O)c3cccc(-c4ccn[nH]4)n3)cc2)cc1 | 2.54 µM | 4.91 µM | 5.26 µM | 14.6 µM | 5.16 µM | 0.71 µM |  |  |  | Not Active | Not Active | Not Active | Activity [8]: Active |
| CC1NC(=O)NC1CCCCCC(=O)NCCOCCOCCOCCNC(=O)CCN(C)C/C=C/C(=O)Nc1cccc(C(=O)Nc2ccc(NC(=O)c3cccc(-c4ccn[nH]4)n3)cc2)c1 (stereo not given) |  |  |  |  |  |  |  |  |  |  |  |  | IC50 [9]: 0.07 µM |
| CN(C)C/C=C/C(=O)Nc1cccc(C(=O)Nc2ccc(NC(=O)c3cccc(-c4ccn[nH]4)n3)cc2)c1 | 5.62 µM | 8.13 µM | 10.6 µM | 18.2 µM | 7.65 µM | 1.8 µM | 19.8 µM |  |  |  |  |  | IC50 [9]: 0.052 µM; EC50 (OCI-Ly3; [17]): 14.3 µM; EC50 (Ramos; [20]): 6.99 µM; inhibition [10]: Active |
| COc1cc(N2CCOCC2)ccc1NC(=O)c1cccc(-c2ccn[nH]2)n1 |  |  |  |  |  |  |  |  |  |  |  |  | IC50 [11]: 0.009 µM; IC50 [12]: 0.017 µM |
| CCC(=O)Nc1cccc(C(=O)Nc2ccc(NC(=O)c3cccc(-c4ccn[nH]4)n3)cc2)c1 | 19.9 µM |  |  |  | 20.7 µM | 7.79 µM | 31.1 µM | Not Active | Not Active | Not Active | Not Active |  | EC50 ([5]; mwcl1): Not Active |
| C=CC(=O)Nc1ccc(C(=O)Nc2cccc(NC(=O)c3cccc(-c4ccn[nH]4)n3)c2)cc1 | 418 µM |  |  |  |  |  |  | Not Active | Not Active | Not Active | Not Active | Not Active | IC50 [1]: > 10 µM; Activity [13]: Active; EC50 ([5]; mwcl1): Not Active; EC50 (OCI-Ly7; oci-ly7): Not Active; EC50 (OCI-LY19; oci-ly19): Not Active |
| CN(C)C/C=C/C(=O)Nc1cccc(C(=O)Nc2ccc(Nc3nccc(-c4cccnc4)n3)cc2)c1 |  |  |  |  |  |  |  |  |  |  |  |  | IC50 [11]: 0.0142 µM; IC50 [12]: > 10 µM |
